Laboratory results: PMC9069932 (RSC Advances, 2019)
Where two headings read alike, the source gives them in different places.

Assays:
Format in all cases: cell-based, human
[1] = tested on: U-118 MG; assay: MTT cell viability/proliferation assay, U-118 MG; settings: read-out: U-118 MG IC50
Summary of the method: (§1)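 Human lines grown at 37 °C, 5% CO2 with 10% FBS: U-118 MG in DMEM; T98G and HaCaT in EMEM. Seeded 1 × 10⁴ cells/well, left 24 h, then exposed 48 h to test compound at 7.81–1000 μg mL⁻¹ (eight twofold steps). MTT added at 0.5 mg mL⁻¹ final for 2 h. Formazan dissolved in DMSO, read at 492 nm against 690 nm reference. IC50 is the mean of ≥3 independent experiments.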

[2] = tested on: HaCaT; assay: MTT cell viability/proliferation assay, HaCaT; settings: read-out: HaCaT IC50
Summary of the method: as §1

[3] = tested on: T98G; assay: MTT cell viability/proliferation assay, T98G; settings: read-out: T98G IC50
Summary of the method: as §1

[4] = tested on: T98G cells; assay: Colony formation; settings: for clonogenic survival compared to control cells: 20 μM; for reduction of cancer cell clonogenic potential: 50 μM
Summary of the method: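 T98G cells seeded at 500 per well and allowed to adhere 24 h. Exposed to test compound at 2–100 μM in triplicate; after 24 h switched to compound-free medium, 7 days total. Colonies (≥50 cells) methanol-fixed, stained with 1% gentian violet and counted by light microscopy.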

[5] = MTT, 48 hours, glioblastoma multiforme cell line

Compound: O=c1[nH]c(=O)n([C@H]2C[C@H](O)[C@@H](CO)O2)cc1F [Compound 5-FdU, 5-fluoro-2′-deoxyuridine, reference compound]
- IC50 ([1]; Homo sapiens, U-118-MG, 48 h): 23.4 ± 1.6 µM
- IC50 ([2]; Homo sapiens, HaCaT, 48 h): 4.42 ± 1.1 µM
- IC50 ([3]; Homo sapiens, T98G, 48 h): 5.57 ± 0.9 µM

Compound: CCOP(=O)(OCC)C(Cc1c(F)c(F)c(F)c(F)c1F)Nc1ccccc1 (stereo not shown) [Compound 1a, Diethyl (2-(perfluorophenyl)-1-(phenylamino)ethyl)phosphonate]
- IC50 ([1]; Homo sapiens, U-118-MG, 48 h): 60.7 ± 8.9 µM
- IC50 ([2]; Homo sapiens, HaCaT, 48 h): 56.8 ± 7.4 µM
- IC50 ([3]; Homo sapiens, T98G, 48 h): 40.4 ± 6.2 µM

Compound: CCOP(=O)(OCC)C(Cc1c(F)c(F)c(Oc2ccc(Cl)cc2)c(F)c1F)Nc1ccccc1 (stereo not shown) [Compound 2r, Diethyl (2-(4-(4-chlorophenoxy)-2,3,5,6-tetrafluorophenyl)-1-(phenylamino)ethyl)phosphonate]
- IC50 ([1]; Homo sapiens, U-118-MG, 48 h): 79.2 ± 6.4 µM
- IC50 ([2]; Homo sapiens, HaCaT, 48 h): 48.4 ± 7.4 µM
- IC50 ([3]; Homo sapiens, T98G, 48 h): 70.3 ± 8.3 µM

Compound: Diethyl (1-(phenylamino)-2-(2,3,5,6-tetrafluoro-4-(m-tolylthio)phenyl)ethyl)phosphonate [Compound 2b]
- IC50 [1, 5]: 37.9 ± 2.5 µM
- IC50 ([2]; MTT, 48 hours, referential healthy cells): 26.5 ± 4.7 µM
- IC50 [3, 5]: 14.5 ± 3.3 µM

Compound: CCOP(=O)(OCC)C(Cc1c(F)c(F)c(Sc2cccc(OC)c2)c(F)c1F)Nc1ccccc1 (stereo not shown) [Compound 2e, Diethyl (1-(phenylamino)-2-(2,3,5,6-tetrafluoro-4-((3-methoxyphenyl)thio)phenyl)ethyl)phosphonate]
- IC50 ([1]; Homo sapiens, U-118-MG, 48 h): 21.4 ± 2.7 µM
- IC50 ([2]; Homo sapiens, HaCaT, 48 h): 10.1 ± 2.2 µM
- clonogenic survival compared to control cells [4]: 30%
- reduction of cancer cell clonogenic potential [4]: 85%
- IC50 ([3]; Homo sapiens, T98G, 48 h): 20.4 ± 3.1 µM

Compound: CCOP(=O)(OCC)C(Cc1c(F)c(F)c(Sc2cccc(N)c2)c(F)c1F)Nc1ccccc1 (stereo not shown) [Compound 2f, Diethyl (2-(4-((3-aminophenyl)thio)-2,3,5,6-tetrafluorophenyl)-1-(phenylamino)ethyl)phosphonate]
- IC50 ([1]; Homo sapiens, U-118-MG, 48 h): 28.1 ± 3.6 µM
- IC50 ([2]; Homo sapiens, HaCaT, 48 h): 18.2 ± 3.4 µM
- clonogenic survival compared to control cells [4]: 10%
- reduction of cancer cell clonogenic potential [4]: 98%
- IC50 ([3]; Homo sapiens, T98G, 48 h): 25.5 ± 1.9 µM

Compound: CCOP(=O)(OCC)C(Cc1c(F)c(F)c(SCC(NC(C)=O)C(=O)OC)c(F)c1F)Nc1ccccc1 (stereo not shown) [Compound 2j, Methyl 2-acetamido-3-((4-(2-(diethoxyphosphoryl)-2-(phenylamino)ethyl)-2,3,5,6-tetrafluorophenyl)thio)propanoate]
- IC50 ([1]; Homo sapiens, U-118-MG, 48 h): > 100 µM
- IC50 ([2]; Homo sapiens, HaCaT, 48 h): > 100 µM
- IC50 ([3]; Homo sapiens, T98G, 48 h): 82.7 ± 15.7 µM
